{
  "source": "ChEMBL document CHEMBL3259728",
  "about": "“Design, synthesis and biological evaluation of some novel substituted quinazolines as antitumor agents” (2014)",
  "data": [
    {"system": "NCI-H522", "experiment": "Growth inhibition of human NCI-H522 cells at 10 uM after 48 hrs by SRB assay", "assay_type": "functional", "conditions": "NCI-H522, 48 h, read-out: GI", "method_in_brief": "(§1)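 NCI-60 primary one-dose screen run at the US NCI, with human tumour lines from nine cancer types. Compound added once at 10^-5 M, followed by 48 h incubation. End point was sulforhodamine B protein staining read spectrophotometrically. Result given as percent growth of treated cells against untreated controls, reported as % growth inhibition.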", "units": {"inhibition of growth at 10 µM": "%"}, "values": [
      {"smiles": "Cc1ccc(C2=Nc3ccc(Cl)cc3C3=NNCC(=O)NN23)cc1", "inhibition of growth at 10 µM": "< 10"}
    ]},
    {"system": "K562", "experiment": "Growth inhibition of human K562 cells at 10 uM after 48 hrs by SRB assay", "assay_type": "functional", "conditions": "K562, 48 h, read-out: GI", "method_in_brief": "as §1", "units": {"inhibition of growth at 10 µM": "%"}, "values": [
      {"smiles": "Cc1ccc(C2=Nc3ccc(Cl)cc3C3=NNCC(=O)NN23)cc1", "inhibition of growth at 10 µM": "< 10"}
    ]},
    {"system": "U-251", "experiment": "Growth inhibition of human U251 cells at 10 uM after 48 hrs by SRB assay", "assay_type": "functional", "conditions": "U-251, 48 h, read-out: GI", "method_in_brief": "as §1", "units": {"inhibition of growth at 10 µM": "%"}, "values": [
      {"smiles": "Cc1ccc(C2=Nc3ccc(Cl)cc3C3=NNCC(=O)NN23)cc1", "inhibition of growth at 10 µM": "< 10"}
    ]},
    {"system": "not listed separately", "experiment": "Growth inhibition of human OVCAR8 cells at 10 uM after 48 hrs by SRB assay", "assay_type": "functional", "conditions": "OVCAR-8, 48 h, read-out: GI", "method_in_brief": "as §1", "units": {"inhibition of growth at 10 µM": "%"}, "values": [
      {"smiles": "Cc1ccc(C2=Nc3ccc(Cl)cc3C3=NNCC(=O)NN23)cc1", "inhibition of growth at 10 µM": "< 10"}
    ]},
    {"system": "not listed separately", "experiment": "Growth inhibition of human UACC62 cells at 10 uM after 48 hrs by SRB assay", "assay_type": "functional", "conditions": "UACC-62, 48 h, read-out: GI", "method_in_brief": "as §1", "units": {"inhibition of growth at 10 µM": "%"}, "values": [
      {"smiles": "Cc1ccc(C2=Nc3ccc(Cl)cc3C3=NNCC(=O)NN23)cc1", "inhibition of growth at 10 µM": "< 10"}
    ]},
    {"system": "SK-MEL-5", "experiment": "Growth inhibition of human SK-MEL-5 cells at 10 uM after 48 hrs by SRB assay", "assay_type": "functional", "conditions": "SK-MEL-5, 48 h, read-out: GI", "method_in_brief": "as §1", "units": {"inhibition of growth at 10 µM": "%"}, "values": [
      {"smiles": "Cc1ccc(C2=Nc3ccc(Cl)cc3C3=NNCC(=O)NN23)cc1", "inhibition of growth at 10 µM": "< 10"}
    ]},
    {"system": "NCI-H226", "experiment": "Growth inhibition of human NCI-H226 cells at 10 uM after 48 hrs by SRB assay", "assay_type": "functional", "conditions": "NCI-H226, 48 h, read-out: GI", "method_in_brief": "as §1", "units": {"inhibition of growth at 10 µM": "%"}, "values": [
      {"smiles": "Cc1ccc(C2=Nc3ccc(Cl)cc3C3=NNCC(=O)NN23)cc1", "inhibition of growth at 10 µM": "< 10"}
    ]},
    {"system": "SK-MEL-2", "experiment": "Growth inhibition of human SK-MEL-2 cells at 10 uM after 48 hrs by SRB assay", "assay_type": "functional", "conditions": "SK-MEL-2, 48 h, read-out: GI", "method_in_brief": "as §1", "units": {"inhibition of growth at 10 µM": "%"}, "values": [
      {"smiles": "Cc1ccc(C2=Nc3ccc(Cl)cc3C3=NNCC(=O)NN23)cc1", "inhibition of growth at 10 µM": "< 10"}
    ]},
    {"system": "SF-268", "experiment": "Growth inhibition of human SF268 cells at 10 uM after 48 hrs by SRB assay", "assay_type": "functional", "conditions": "SF-268, 48 h, read-out: GI", "method_in_brief": "as §1", "units": {"inhibition of growth at 10 µM": "%"}, "values": [
      {"smiles": "Cc1ccc(C2=Nc3ccc(Cl)cc3C3=NNCC(=O)NN23)cc1", "inhibition of growth at 10 µM": "< 10"}
    ]},
    {"system": "MDA-MB-468", "experiment": "Growth inhibition of human MDA-MB-468 cells assessed as cell growth at 10 uM after 48 hrs by SRB assay", "assay_type": "functional", "conditions": "MDA-MB-468, 48 h, read-out: GI", "method_in_brief": "as §1", "units": {"inhibition of growth at 10 µM": "%"}, "values": [
      {"smiles": "Cc1ccc(C2=Nc3ccc(Cl)cc3C3=NNCC(=O)NN23)cc1", "inhibition of growth at 10 µM": 11}
    ]},
    {"system": "not listed separately", "experiment": "Growth inhibition of human NCI-ADR-RES cells at 10 uM after 48 hrs by SRB assay", "assay_type": "functional", "conditions": "read-out: GI", "method_in_brief": "as §1", "units": {"inhibition of growth at 10 µM": "%"}, "values": [
      {"smiles": "Cc1ccc(C2=Nc3ccc(Cl)cc3C3=NNCC(=O)NN23)cc1", "inhibition of growth at 10 µM": "< 10"}
    ]},
    {"system": "not listed separately", "experiment": "Growth inhibition of human SF539 cells at 10 uM after 48 hrs by SRB assay", "assay_type": "functional", "conditions": "SF-539, 48 h, read-out: GI", "method_in_brief": "as §1", "units": {"inhibition of growth at 10 µM": "%"}, "values": [
      {"smiles": "Cc1ccc(C2=Nc3ccc(Cl)cc3C3=NNCC(=O)NN23)cc1", "inhibition of growth at 10 µM": "< 10"}
    ]},
    {"system": "not listed separately", "experiment": "Growth inhibition of human UACC257 cells at 10 uM after 48 hrs by SRB assay", "assay_type": "functional", "conditions": "UACC-257, 48 h, read-out: GI", "method_in_brief": "as §1", "units": {"inhibition of growth at 10 µM": "%"}, "values": [
      {"smiles": "Cc1ccc(C2=Nc3ccc(Cl)cc3C3=NNCC(=O)NN23)cc1", "inhibition of growth at 10 µM": "< 10"}
    ]},
    {"system": "HT-29", "experiment": "Growth inhibition of human HT-29 cells at 10 uM after 48 hrs by SRB assay", "assay_type": "functional", "conditions": "HT-29, 48 h, read-out: GI", "method_in_brief": "as §1", "units": {"inhibition of growth at 10 µM": "%"}, "values": [
      {"smiles": "Cc1ccc(C2=Nc3ccc(Cl)cc3C3=NNCC(=O)NN23)cc1", "inhibition of growth at 10 µM": "< 10"}
    ]},
    {"system": "not listed separately", "experiment": "Growth inhibition of human BT549 cells at 10 uM after 48 hrs by SRB assay", "assay_type": "functional", "conditions": "BT-549, 48 h, read-out: GI", "method_in_brief": "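NCI primary one-dose screen. A single concentration of 10^-5 M was added to the cell culture, followed by 48 h incubation and an SRB protein-dye endpoint read spectrophotometrically. Results are growth percentage relative to untreated control cells, reported as % growth inhibition.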", "units": {"inhibition of growth at 10 µM": "%"}, "values": [
      {"smiles": "Cc1ccc(C2=Nc3ccc(Cl)cc3C3=NNCC(=O)NN23)cc1", "inhibition of growth at 10 µM": "< 10"}
    ]},
    {"system": "SNB-75", "experiment": "Growth inhibition of human SNB75 cells at 10 uM after 48 hrs by SRB assay", "assay_type": "functional", "conditions": "SNB-75, 48 h, read-out: GI", "method_in_brief": "as §1", "units": {"inhibition of growth at 10 µM": "%"}, "values": [
      {"smiles": "Cc1ccc(C2=Nc3ccc(Cl)cc3C3=NNCC(=O)NN23)cc1", "inhibition of growth at 10 µM": "< 10"}
    ]},
    {"system": "not listed separately", "experiment": "Growth inhibition of human HCT15 cells at 10 uM after 48 hrs by SRB assay", "assay_type": "functional", "conditions": "HCT-15, 48 h, read-out: GI", "method_in_brief": "as §1", "units": {"inhibition of growth at 10 µM": "%"}, "values": [
      {"smiles": "Cc1ccc(C2=Nc3ccc(Cl)cc3C3=NNCC(=O)NN23)cc1", "inhibition of growth at 10 µM": "< 10"}
    ]},
    {"system": "DU-145", "experiment": "Growth inhibition of human DU145 cells at 10 uM after 48 hrs by SRB assay", "assay_type": "functional", "conditions": "DU-145, 48 h, read-out: GI", "method_in_brief": "as §1", "units": {"inhibition of growth at 10 µM": "%"}, "values": [
      {"smiles": "Cc1ccc(C2=Nc3ccc(Cl)cc3C3=NNCC(=O)NN23)cc1", "inhibition of growth at 10 µM": "< 10"}
    ]}
  ]
}
